Bioassay records as filed in PubChem.
Shown are actives, neighbours in structure and some others; about 4.5% of the full set was active somewhere.
CHO parental Ca – signal in parental CHO cells, OX1R antagonist counter-screen. actives 0.63% (n = 330,000). parental CHO-K1, ATP-induced calcium, Fluo-8 fluorescence. inhibition, % at 5.6 µM;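 active = inhibition above that plate's mean sample inhibition plus 3 SD, cut at about 26% in these data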;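 also: 0% = ATP-challenged DMSO wells and 100% = DMSO wells without ATP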
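Measured by: calcium-sensitive Fluo-8 fluorescence / Test system: CHO parental line / Controls: ATP-challenged DMSO wells low, unchallenged DMSO wells high / Measure: % inhibition / Compound: single nominal dose of 5.6 µM per compound / Replicates: single well per compound, no replicates / Reagent: ATP as calcium-mobilizing challenge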
TAAR1 agonist – agonists of human TAAR1; CHO RD-HGA16 TAAR1, Fluo-8 calcium fluorescence; vehicle wells 0%, saturating PEA agonist 100%; activation, % at 3 µM; actives 0.99% (n = 360,000); AID 624467;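 active = activation above the mean activation of all test compounds in the run plus 3 SD, cut at about 38% in these data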
Target sequence (Q96RJ0 whole entry, looked up): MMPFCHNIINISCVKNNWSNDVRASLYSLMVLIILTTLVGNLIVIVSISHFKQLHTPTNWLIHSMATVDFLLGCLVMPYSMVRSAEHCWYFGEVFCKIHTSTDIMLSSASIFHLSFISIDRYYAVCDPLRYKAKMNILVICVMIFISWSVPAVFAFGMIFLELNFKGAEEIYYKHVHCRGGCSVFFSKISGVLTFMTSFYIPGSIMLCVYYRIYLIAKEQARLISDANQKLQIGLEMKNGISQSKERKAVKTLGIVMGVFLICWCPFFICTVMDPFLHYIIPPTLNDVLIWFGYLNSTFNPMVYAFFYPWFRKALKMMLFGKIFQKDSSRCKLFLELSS
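Benchmarks: low control DMSO, high control PEA (EC100); System: CHO RD-HGA16 cells carrying human TAAR1 plus Gα16; Detection: Fluo-8 fluorescence, 5 s baseline then 140 s kinetic read; Schedule: 17-24 h plating, Fluo-8 75 min 37 °C, 30 min RT; Read-out basis: % activation from peak over basal fluorescence ratio, DMSO-to-PEA scaled.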
OX1R antag-1 – blocks the human orexin 1 receptor; inhibition, % at 5 µM; O43613; actives 0.43% (n = 330,000); CHO/OX1R cells, Fluo-8 calcium fluorescence, orexin A; AID 434989;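 active = inhibition above its plate's threshold, mean inhibition of all tested compounds on the plate plus 3 SD, cut at about 37% in these data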;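 also: 0% = orexin A challenge wells and 100% = SB-334867-A antagonist wells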
Target sequence (O43613 whole entry, looked up): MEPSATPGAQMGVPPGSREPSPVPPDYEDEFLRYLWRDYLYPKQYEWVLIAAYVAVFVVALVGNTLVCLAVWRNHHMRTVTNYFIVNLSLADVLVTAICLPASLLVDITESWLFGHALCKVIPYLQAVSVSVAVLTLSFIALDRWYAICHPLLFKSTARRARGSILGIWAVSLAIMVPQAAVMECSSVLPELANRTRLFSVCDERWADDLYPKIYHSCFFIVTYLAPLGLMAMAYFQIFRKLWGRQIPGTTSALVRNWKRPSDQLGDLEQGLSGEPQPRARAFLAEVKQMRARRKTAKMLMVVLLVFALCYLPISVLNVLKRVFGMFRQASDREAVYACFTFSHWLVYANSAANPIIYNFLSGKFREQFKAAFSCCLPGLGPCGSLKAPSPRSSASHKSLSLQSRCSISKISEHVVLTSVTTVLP
TAAR1 antag – antagonists of human TAAR1; Q96RJ0; CHO RD-HGA16 TAAR1, Fluo-8 calcium fluorescence, antagonist; inhibition, % at 3 µM; actives 1.5% (n = 360,000); AID 624466;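 active = inhibition above a per-plate cutoff, the mean inhibition of test compounds on that plate plus 3 SD, cut at about 49% in these data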;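 also: 0% = DMSO plus EC80 beta-PEA response and 100% = DMSO alone without agonist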
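Test system: RD-HGA16 CHO cells with stable hTAAR1 and Gα16 / Probe or stimulus: EC80 β-phenethylamine stimulus / Times: seeding 17-24 h prior, 75-min 37 °C, 30-min RT dye loading / Detection: Fluo-8 calcium-sensitive fluorescence / Read-out basis: % inhibition scaled between DMSO and EC80 PEA controls / Repeats: singlicate, one well per test compound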
GPR7 antagonist – blocks human GPR7 receptor signaling; P48145; GPR7-expressing cells, fluorescence antagonist assay; inhibition, % at 4.4 µM; actives 1.1% (n = 290,000); in the data active = inhibition above about 16%, passing the limit was not always enough;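 also: cells stimulated with the agonist NPW; 0% = agonist with vehicle and 100% = vehicle without agonist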
OX1R antag-2 – blocks the human orexin 1 receptor. O43613. OX1R-expressing cells, FRET antagonist read-out. inhibition, % at 6.6 µM. actives 1.8% (n = 330,000); in the data active = inhibition mostly above about 38%, no sharp cut-off; inactive = mostly below about 40%;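 also: 0% = agonist challenge alone and 100% = reference antagonist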
TAAR1 nonsel count – nonselective antagonism, TAAR1 counter-screen. shares compounds with TAAR1 antag. counterscreen cell line, calcium fluorescence, antagonist mode. inhibition, % at 3 µM. actives 77% (n = 2,400). AID 651780; in the data active = inhibition above about 22%;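 also: CHO-Ga16 host cells stimulated with ATP at an EC80 level; 0% = agonist EC80 plus vehicle and 100% = vehicle without agonist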
TAAR1 antag conf – human TAAR1 antagonism, confirmed; shares compounds with TAAR1 antag; TAAR1-expressing cells, fluorescence antagonist read-out; inhibition, % at 3 µM; actives 40% (n = 2,400); in the data active = inhibition above about 49%;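 also: CHO-Ga16 host cells challenged with agonist PEA near its EC80; 0% = agonist at EC80 plus vehicle and 100% = vehicle with no agonist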
Ga16 nonsel ag – counter-screen for TAAR1 antagonists: nonselective Ga16 agonists. activation, % at 3 µM. shares compounds with TAAR1 antag. actives 18% (n = 2,400). Ga16-expressing cells, calcium fluorescence, agonist counterscreen; in the data active = activation above about 12%;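 also: 0% = vehicle wells and 100% = saturating stimulus response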
TAAR1 ag count – counter-screen for human TAAR1 antagonists: TAAR1 agonists; shares compounds with TAAR1 antag; hTAAR1 cell line, fluorescence activation, agonist mode; activation, % at 3 µM; actives 2% (n = 2,400); in the data active = activation above about 37%;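 also: CHO cells stably expressing TAAR1 with calcium dye readout; 0% = DMSO vehicle and 100% = full agonist response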
Active calls of the source: *; · = no result shown.

SMILES | CHO parental Ca | TAAR1 agonist | OX1R antag-1 | TAAR1 antag | GPR7 antagonist | OX1R antag-2 | TAAR1 nonsel count | TAAR1 antag conf | Ga16 nonsel ag | TAAR1 ag count
CCN(CC)CCNC(=O)c1ccc(NC(=O)c2cn(-c3ccc(F)cc3)nc2-c2cccc(OC)c2)cc1 | 2 | 7 | -19 | 12 | 15 | 15 | · | · | · | ·
O=C(Nc1ccc([N+](=O)[O-])cc1NC(=O)c1ccccc1)c1ccccc1 | · | 6 | · | 57* | · | · | 32* | 43 | 7 | 7
Cc1nn2c(C)c(C(=O)Nc3ccccc3)cnc2c1C#N | -5 | 13 | -24 | 53* | -3 | 26 | 20 | 35 | 9 | 8
Cc1cc(CNC(=O)c2cc(-c3ccccc3)nc3ccccc23)nn1C | -15 | 8 | -22 | 52* | -18 | 17 | 24* | 43 | 10 | 9
CC(C)CC(NS(=O)(=O)OCC(Cl)(Cl)Cl)c1ccccc1 (stereo not drawn) | -11 | 20 | 0 | 86* | -6 | 32 | 13 | 48 | 4 | 5
NS(=O)(=O)c1cccc(C(=O)N2CCCc3ccccc32)c1 | · | 1 | · | -18 | · | · | · | · | · | ·
COc1ccc(C2=Nn3c(nnc3-c3ccccc3F)SC2)cc1OC1CCOC1 (stereo not drawn) | -19 | 7 | -12 | 28 | · | 13 | · | · | · | ·
Cn1c2ccccc2c(=O)c2ccc(C#CC3(O)CCCCC3)cc21 | -13 | 20 | -2 | 71* | -6 | 51 | 38* | 55* | 11 | 9
Fc1ccc2cnc(-c3ccccc3)c(-c3ccc(C(F)(F)F)cc3)c2c1 | -40 | 0 | -14 | 63* | · | -1 | 9 | 37 | 4 | -1
CCOC(=O)C1=C(C(=O)OCC)C2N(Cc3ccc(Br)cc3)c3ccccc3[C@@]23C[C@@H](C(=O)OC)N(S(=O)(=O)c2ccc(Br)cc2)C3=N1 (stereo partly drawn) | · | 0 | · | -14 | · | · | · | · | · | ·
COC(=O)c1cc(NC(=O)c2cc(C(C)(C)C)nn2Cc2ccc(F)cc2)ccc1N1CCOCC1 | -26 | 3 | -6 | 63* | -18 | 4 | 31* | 46 | 4 | 0
O=C(CSc1nnc(Nc2ccccc2)s1)Nc1ccc(S(=O)(=O)N2CCOCC2)cc1 | 22 | 26 | 25 | 57* | -6 | 47 | 36* | 37 | 8 | 12
O=C(N[C@H](C(=O)N1CCC[C@H]1C(=O)NCc1ccccc1)c1ccccc1)C1CCCC1 | · | 1 | · | -4 | · | · | · | · | · | ·
Cc1noc(C)c1CSCC(=O)N1CCN(c2ccc(F)cc2)CC1 | -4 | 15 | -20 | 6 | 0 | 18 | · | · | · | ·
FC(F)(F)c1ccccc1NC(=S)Nn1cnnc1 | · | 1 | · | -6 | -15 | · | · | · | · | ·
COc1cc(/C=N/n2c(C)nnc2C)cc(OC)c1OC | -14 | 6 | -2 | -7 | -13 | 0 | · | · | · | ·
O=C(Cc1ccc(Cl)cc1)OCC(=O)N1CCCCCC1 | -7 | 1 | -4 | 0 | · | 14 | · | · | · | ·
FC(F)(F)c1ccccc1CN1CCCc2nc(-c3ccc(Br)cc3)ccc21 | · | -1 | · | -28 | · | · | · | · | · | ·
COc1ccc(NC(=O)c2sc3ncnc(N4CCN(c5ccccn5)CC4)c3c2C)cc1Cl | 30 | 12 | 17 | 80* | 11 | 33 | 48* | 55* | 13* | 13
COC(=O)c1cc2c(c3c4cc(F)ccc4n(S(=O)(=O)c4ccccc4)c13)C(=O)N(Cc1ccccc1)C2 | · | -2 | · | -15 | · | · | · | · | · | ·
COC(=O)C1=C(C)N(Cc2ccc(C(F)(F)F)cc2)C(=NCc2ccccc2)NC1c1ccc(C(F)(F)F)cc1 (stereo not drawn) | · | 23 | · | 55* | · | · | 41* | 33 | 21* | 44*
CCC(=O)NC(=S)Nc1ccc(NC(=O)COc2ccc(Cl)c(C)c2)cc1 | -3 | 2 | -24 | 3 | -6 | 19 | · | · | · | ·
CC(O)(c1ccc(F)c(F)c1)c1nc(-c2cnc3ccccc3c2)cs1 (stereo not drawn) | · | 4 | · | -2 | · | · | · | · | · | ·
COc1ccc(NC(=O)c2ccc(-c3ccccc3)cc2)cc1S(=O)(=O)N1CCOCC1 | -5 | 16 | -2 | 87* | 0 | 17 | 47* | 61* | 14* | 9
COC(=O)C1=C(C)N(C)C(=NCc2cccc(C(F)(F)F)c2)NC1c1ccc(C(F)(F)F)cc1 (stereo not drawn) | · | 27 | · | 51* | · | · | 33* | 40 | 13* | 26
SMILES | CHO parental Ca | TAAR1 agonist | OX1R antag-1 | TAAR1 antag | GPR7 antagonist | OX1R antag-2 | TAAR1 nonsel count | TAAR1 antag conf | Ga16 nonsel ag | TAAR1 ag count
CCn1cc(C(=O)NCC2CCCO2)c(=O)c2cc(S(=O)(=O)N(C)C3CCCCC3)ccc21 (stereo not drawn) | -5 | 10 | -16 | 52* | -11 | 14 | 20 | 38 | 6 | 5
COc1ccc(-c2noc(CCC(=O)Nc3ccc4c(c3)OCCO4)n2)cc1 | 13 | 18 | 16 | 7 | -5 | 27 | · | · | · | ·
CCN(CC(=O)Nc1c(C(=O)OC)[nH]c2ccc(Cl)cc12)c1ccc2c(c1)OCO2 | -14 | 6 | -7 | 60* | -3 | 32 | 27* | 37 | 5 | 3
CCC(C)n1c(SCC(=O)NC2CCS(=O)(=O)C2)nc2ccccc2c1=O (stereo not drawn) | -8 | 0 | -15 | -11 | · | 8 | · | · | · | ·
O=C(Nc1ccc(N2CCN(C(=O)c3ccc(Cl)cc3)CC2)cc1)c1ccc2c(c1)OCCO2 | 8 | 12 | 18 | 58* | -9 | 27 | 44* | 49* | 11 | 5
Cc1nc2ccccc2c2oc(C(=O)N3CCc4ccccc4C3)cc12 | -11 | 3 | -12 | 58* | -3 | 35* | 26* | 49* | 15* | 18
Cc1ccc(NC(=O)CC2S/C(=N/c3nccs3)N(C)C2=O)cc1C (stereo not drawn) | 13 | 26 | 17 | 55* | -3 | 32 | 31* | 50* | 11 | 13
COc1ccc(CCN(C(=O)c2snc(C(N)=O)c2N)C(C(=O)NCC2CCCO2)c2ccc(F)cc2)cc1OC (stereo not drawn) | · | 23 | · | 58* | -20 | · | 31* | 44 | 9 | 10
CCOC(=O)C1=C(C(=O)OCC)C2N(Cc3ccc(C(F)(F)F)cc3)c3ccccc3[C@@]23C[C@@H](C(=O)OC)N(S(=O)(=O)c2ccc(OC)cc2)C3=N1 (stereo partly drawn) | · | 1 | · | -20 | · | · | · | · | · | ·
